Tests used:
[1] = folding enthalpy; higher = less favourable; fluorescence melt of hairpins on a sequencing array, two-state fit; conditions: sodium 0.088 M
Method in brief: (§1)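 Folding enthalpy and melting temperature come from bootstrapped two-state fits to Cy3 fluorescence of library hairpins carrying annealed Cy3 and quencher oligos on a sequenced MiSeq flow cell. Imaging was done in 50 mM Na-HEPES pH 8.0, 25 mM NaCl, stepping by 2.5 °C up to 60 °C, and signals were normalised to pre-quench Cy3 and to control constructs. Results of four replicates were combined by inverse variance, and fitted temperatures were raised by 9.35 °C to match UV melts.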

[2] = melting temperature; fluorescence melt of hairpins on a sequencing array, two-state fit, raised by 9.35 °C to match UV melts; conditions: sodium 0.088 M
Method in brief: as §1

Row | Sequence | folding enthalpy [1] | Tm [2]
1 | GCTTCAGGAAACTGGAGC (((.(((....))).))) | -38.5 kcal/mol | 49.9 °C
2 | GCTTCCGAAAGGAGCAGC ((((((....)))..))) | -15.2 kcal/mol | 41.7 °C
3 | GCTTCCGCGAAAGCGAGC (((..(((....)))))) | -11 kcal/mol | 35.5 °C
4 | GCTTCCGGAAACGGGAGC (((.(((....))).))) | -40.1 kcal/mol | 59.5 °C
5 | GCTTCGAAAGAAGC (((((....))))) | -26.6 kcal/mol | 66.8 °C
6 | GCTTCGCGAAAGCAACGC ((.(.((....)).).)) | -10 kcal/mol | 29.2 °C
7 | GCTTCGCGAAAGCGCCGC ((..(((....)))..)) | -12.2 kcal/mol | 44.7 °C
8 | GCTTCGCGAAAGCGCGGC ((..(((....)))..)) | -18.8 kcal/mol | 39.6 °C
9 | GCTTCGCGAAAGCGGCGC ((..(((....)))..)) | -15.6 kcal/mol | 51.9 °C
10 | GCTTCGCGAAAGCTCAGC (((..((....))..))) | -13.4 kcal/mol | 44.5 °C
11 | GCTTCGGAAACGAAGC ((((((....)))))) | -36.3 kcal/mol | 67.8 °C
12 | GCTTCGGGAAACTGAGGC ((.((.(....).)).)) | -28.8 kcal/mol | 36.5 °C
13 | GCTTCTACGAAAGTAAGC (((..(((....)))))) | -14 kcal/mol | 33.1 °C
14 | GCTTCTCGAAAGAGAGC (((.(((....)))))) | -22 kcal/mol | 49.4 °C
15 | GCTTCTGGAAACAGGAGC (((.(((....))).))) | -37.5 kcal/mol | 50.5 °C
16 | GCTTGACCGAAAGGTAGC (((..(((....)))))) | -21.4 kcal/mol | 38.7 °C
17 | GCTTGACGAAAGTCTAGC (((.(((....))).))) | -35.2 kcal/mol | 55.2 °C
18 | GCTTGAGGAAACTTGAGC (((..((....))..))) | -16.7 kcal/mol | 33.8 °C
19 | GCTTGCGAAAGCAATAGC ((((((....)))..))) | -15.3 kcal/mol | 47.1 °C

Row | Sequence | folding enthalpy [1] | Tm [2]
20 | GCTTGGCGAAAGCAGAGC (((..((....))..))) | -18.2 kcal/mol | 54 °C
21 | GCTTGGCGAAAGCCAGGC ((.((((....)))).)) | -23.5 kcal/mol | 66.4 °C
22 | GCTTGGCGAAAGCCCAGC (((.(((....))).))) | -36.6 kcal/mol | 51.2 °C
23 | GCTTGGCGAAAGCCGGGC ((..(((....)))..)) | -20.6 kcal/mol | 59.2 °C
24 | GCTTGGCGAAAGCCTAGC (((.(((....))).))) | -41.9 kcal/mol | 57.6 °C
25 | GCTTGGCGAAAGCGAAGC ((((.((....)).)))) | -18.6 kcal/mol | 60.4 °C
26 | GCTTGGCGAAAGCGACGC ((.(.((....)).).)) | -13.2 kcal/mol | 45.5 °C
27 | GCTTGGCGAAAGCGAGGC ((.(.((....)).).)) | -15.3 kcal/mol | 43.3 °C
28 | GCTTGGCGAAAGCGATGC ((.(.((....)).).)) | -14.3 kcal/mol | 45 °C
29 | GCTTGGCGAAAGCGGAGC (((..((....))..))) | -16.8 kcal/mol | 48.6 °C
30 | GCTTGGCGAAAGCTAGGC ((.(.((....)).).)) | -17 kcal/mol | 44.6 °C
31 | GCTTGGCGAAAGCTCAGC (((..((....))..))) | -15.2 kcal/mol | 41.1 °C
32 | GCTTGGGGAAACCCAAAC (.(((((....))))).) | -14.5 kcal/mol | 39.3 °C
33 | GCTTGTGAAAACAAGC ((((((....)))))) | -34.3 kcal/mol | 63.5 °C
34 | GCTTGTGGAAACACAAGC (((((((....))))))) | -39.9 kcal/mol | 63.9 °C
35 | GCTTGTGGAAACGTAAGC ((((..(....)..)))) | -17.7 kcal/mol | 36.6 °C
36 | GCTTGTTCGAAAGAAAGC (((..(((....)))))) | -16.2 kcal/mol | 26.5 °C
37 | GCTTTAGAAATAAAGC ((((((....)))))) | -31.4 kcal/mol | 45.1 °C
38 | GCTTTAGGAAACCAAAGC (((((.(....).))))) | -28.3 kcal/mol | 35.4 °C
